Assay results: the EternaBench riboswitch data

Tested on: MS2 coat protein
Assay: apparent Kd, MS2 coat protein; higher = weaker binding; RNA-MaP array; FMN 200 µM where present
Procedure, shortened: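 Binding was read on Illumina sequencing-chip clusters where stalled E. coli RNA polymerase had transcribed each design. A titration of SNAP-549-labelled MS2 coat protein began at 0.7 or 1.5 nM and doubled to 3 µM, once without ligand and once with constant ligand, in 100 mM Tris-HCl pH 7.5, 80 mM KCl, 4 mM MgCl2, BSA, DTT, yeast tRNA and Tween-20. The apparent Kd is the median of filtered per-cluster binding-curve fits, based on green signal normalised to red-channel RNA signal and control-cluster median Fmax.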

[1] = designed as: OFF switch for flavin mononucleotide, no ligand
[2] = ligand present: flavin mononucleotide, designed as: OFF switch for flavin mononucleotide
[3] = designed as: ON switch for flavin mononucleotide, no ligand
[4] = ligand present: flavin mononucleotide, designed as: ON switch for flavin mononucleotide

Sequence | apparent Kd [1] [nM] | apparent Kd [2] [nM] | apparent Kd [3] [nM] | apparent Kd [4] [nM]
ACAUUAGAAGAGAAGGUUCAUACUAUUAUCAACAUACAUGAGGAUCACCCAUGUUGGUGAUUAAGAAAGGAUAUUUAUAACACU | 23.1 | 20.6 |  | 
ACCAACAGGGUUGGUACCGGCGCGCAGGAUAUGCUUGCCUACAUGAGGAUCACCCAUGUCUAAAUGCAGAAGGGUGAGCUGAGC |  |  | 193 | 114
ACCAAGCUAGGAUAUGCUUGGGCUCAAAUAAAUAAACACAAACAUGAGGAUCACCCAUGUAGAAGGAGCUUGCU | 12.4 | 15.5 |  | 
ACCAAUGCAGGAUAUACAUGAGGAUCACCCAUGUAUAACCUACAUAGAUGAUCAUCAUGUAGAAGGGCAAUGGA | 13.1 | 12.1 |  | 
ACCACGUUAGCGAUAUGAUCGAGAGAUCAUGUCGCUAAUUUUAGAAGGACAUGAGGAUCACCCAUGUAGGAUAUGGGACGUGGA |  |  | 14.7 | 7.88
ACCAGCGAUAUUUCGGUGAGUCAACCAGAAGGGACGAAGCCACAUGAGGAUCACCCAUGUCACUGUCAGGAUAUGGGAAGCGAC |  |  | 364 | 29.5
ACCCAUGUCCAAGGAUAUGUACUCACAUGAGGAUCACCCAUGUAAAAGGGAGCAGAAGGUGGUACAUGUUAGAGAAUAAUAAAC |  |  | 129 | 11.4
ACCGAAUGAACAUGAGGAUCACCCAUGUACAGGAAACUGAAUGAGGAUAUCCAUAGCAAAGCUAUGGAGAAGGCAUGGGUCGGU |  |  | 363 | 110
ACCGGGUACACAGGAUAUCACGUCCUGACAUGAGGAUCACCCAUGUCGGUCUGAGAAGGGUGGUCCCGCAGCCGACUGUGAUGG |  |  | 254 | 27.3
ACCGGGUGUCACGUAUUACCGACAUGAGGAUCACCCAUGUAGGAGGAUAUGCAGACCGAAAUAAAGCAGAAGGCCUACGUUCUC | 10.6 | 46.6 |  | 
ACCGUUGAAGCAGGAUAUUAUAGCGCCAGCGUAUAAGAAGGGCUUCAACAUGAGGAUCACCCAUGUUGGAGUACCUCAAAAGUG | 5.53 | 23.7 |  | 
ACCUAGACUAGGCCCACGGCAUCACAGGAUAUGCCGAUCACAUGAGGAUCACCCAUGUCAACUCCGCAGAAGGGUGAUAUCGUG |  |  | 179 | 14.1
ACCUCACAUGAGGAUCACCCAUGUCAGGAUAUCUAAUGUAGUAGCGUUCCCGACGCUAAGAGAAGGGACAUUAA | 15.9 | 22 |  | 
ACCUCACAUGAGGAUCACCCAUGUCAGGAUAUCUGAUGUAGUCGCGUUCCCGACGCUAAGAGAAGGGACGUUGA | 40.4 | 35.1 |  | 
ACGACGAAAGUCGAACGAUGAUCGAGAAGGACAUGAGGAUCACCCAUGUCUGCUGUAACAGCCAUGUAGGAUAUCGAUCAUCGA | 3.62 | 4.13 |  | 
ACGACGAAAGUCGAACGAUGUAGCAGAAGGACAUGAGGAUCACCCAUGUCAGCUGUAACAGCCAUGUAGGAUAUGCUACAUCGA | 4.35 | 5.67 |  | 
ACGUAUAGAGGAUAUACAGAAUAUUACAUGAGGAUCACCCAUGUUCUUCAAUGUAUAUUUGUAGAAGGCUAAUGAA | 60.7 | 281 |  | 
ACGUAUCAUGUCAGGAUAUAGCUAGCUACGGCUAGCUAGAAGGGACAUGAGGAUCACCCAUGUCAAAGAUACGU | 14 | 19 |  | 
ACGUUAAAAGGAUAUACAUGAGGAUCACCCAUGUUGUUCGAACCGGUAAACCCUCUAUGUAGAAGGUUUGGCGC | 16 | 17.9 |  | 

Sequence | apparent Kd [1] [nM] | apparent Kd [2] [nM] | apparent Kd [3] [nM] | apparent Kd [4] [nM]
ACGUUUUAUGCAGGAUAUUGACAUAUAUUUAAACAAGAAGGGCAUUACAUGAGGAUCACCCAUGUUAUCAUGGUAUUUAAGUUC | 64.1 | 63.2 |  | 
ACGUUUUUUGAGGAUAUGCGAUAGUUUUAUAUCGUAGAAGGCGAUACAUGAGGAUCACCCAUGUUUAUGGGCAU | 167 | 197 |  | 
ACUAGAUGAGGAUAUGCAUAUUUUCGUGUUCUUCUAGAUUAACAUGAGGAUCACCCAUGUAGAAGGCGUCAUUA | 16.5 | 20.3 |  | 
ACUAUACGAGGAUAUACUGACGGGCCUCAGGCGUCCAUGAGACAUGAGGAUCACCCAUGUAGAAGGCGUAUACU | 174 | 52 |  | 
ACUAUACGAGGAUAUGCUGUCAGUACUCAGAGGUUAGUGUGACAUGAGGAUCACCCAUGUAGAAGGCGUUUACU | 40.8 | 34 |  | 
ACUGAUCAUGAGGAUAUGCGCCAGAACGCCGGCGUAGAAGGCGUGACAUGAGGAUCACCCAUGUCAGUUCGCGA | 59.2 | 60.3 |  | 
ACUGGUCGAGGAUAUACAUUCGUGCUUCGGCACGUAAGAUCACAUGAGGAUCACCCAUGUAGAAGGCGACCAGU | 104 | 732 |  | 
ACUGUCCGAGAGAAGGGAACAUGAGGAUCACCCAUGUUACCUCACCCGGUGACGGAACUCCAAGUUCAGGAUAUCUCGAGCGGU | 7.09 | 12.6 |  | 
ACUGUGUGAGGAUAUCUACGCCAUGUCUUUGACAUGGCGCAAGAGAAGGCACAUGAGGAUCACCCAUGUACUUC | 18.4 | 39.2 |  | 
ACUUAAAUACCCAAAAGUCGGGCGGAGGAUAUGGAGCUUCCACCACAUGAGGAUCACCCAUGUCUUCAGAAGGCCGCCCUUGGA |  |  |  | 11.2
ACUUAUUGAGGAUAUACAGAAAAUUACAUGAGGAUCACCCAUGUUCUUCAAUGUAUAUAUGUAGAAGGCAGAAUAG | 14.4 | 27.6 |  | 
ACUUGCUUGCAGAAGGGUGACAUGAGGAUCACCCAUGUAGCGUGCCGGCGUAAAGUCAGCGCGCCACAGGAUAUGCAGGCCUCG |  |  | 65.8 | 44
ACUUGUAAGUAGAAGGCAGUCAUUAUAUUAAUCAUGUAGACAUGAGGAUCACCCAUGUAGAGUACUGAGGAUAUACAUCGAUAG | 12.5 | 9.85 |  | 
ACUUUUUAUGGACAUGAGGAUCACCCAUGUGCCUUGGGCCUCAAGGAUAUAGUAAUUGUCGUGUACUAGAAGGUGAAGCCAUUA |  |  | 77.2 | 27.9
AGAAAACAUGAGGAUCACCCAUGUAGAAAUAUGGGAGGAUAUACAAAGACGAAAGUCAGAGUAGAAGGCCUAAAAA |  |  | 65.2 | 17.6
AGAAAAGCAGGAUAUAUCCGGGAUAACAUGAGGAUCACCCAUGUGACCGCUUGAUAUCCUAUAGAAGGGCUUAAGA | 24.4 | 51.2 |  | 
AGAAACCAAGGAUAUACAUGAGGAUCACCCAUGUUAGCGUGCAUGCCCUGCCUCAGCUGUAGAAGGUGGACGCC | 25.9 | 28.8 |  | 
AGAAACUACGAGAAGGACAUGAGAACCUUCAUUUACAUGAGGAUCACCCAUGUAGGAUAUCGUAGUUUCAGGAUCGUGAGAUCA | 45.6 | 232 |  | 
AGAAAUAAAAGAGAGGAUAUCCAAAAGAAAACAUGAGGAUCACCCAUGUAAAAGAAAAUAAAAUGGGAGAAGGCUCAAAAUAAAGA |  |  | 115 | 22.6

Sequence | apparent Kd [1] [nM] | apparent Kd [2] [nM] | apparent Kd [3] [nM] | apparent Kd [4] [nM]
AGAAGACAUGAGGAUCACCCAUGUAAGGAUAUUGGAGGUUAGGGAUGCUGGAGUUGGACAAGAAGGUACAGGUG | 52.8 | 50.9 |  | 
AGAAGGCUACAGAAGGGACACACACGGUGGGAGUCAGGAUAUGUAGAGAAAACGUUACAUGAGGAUCACCCAUGUAGACCUUCC |  |  | 73.9 | 16.8
AGACCCUGAACGAAAUCAUACAGUCAGGAUAUACAUGAGGAUCACCCAUGUGCGUACCAACUCGUGUAGAAGGGACUUUCAGGG | 12.3 | 30.2 |  | 
AGACUGCGUAGAAUUAGCAGCUGACAGGAUAUGACAUGAGGAUCACCCAUGUGAAAUAAGAAGAGUCAGAAGGGUCACGACACA | 11.3 | 9.89 |  | 
AGAGGUCUCUGUGAUAACGGUACGAAGGAUAUGCAUGGAUGGGCCGAGACAUGAGGAUCACCCAUGUAGAAGGUCGAUGCGCGU | 51 | 65.7 |  | 
AGAUAACACCAGAAGGACAUGAGGAUCACCCAUGUAGGAUAUGGGCAUCACUCGAGAAAGAUACGACCAAAGGGACACGCGGUC |  |  | 124 | 9.97
AGAUAACAUAGUUAUCCGUAACGGACAUGAGGAUCACCCAUGUAGGAUAUGUUACUCAACGAGUAACAGAAGGACAUGAGUCUU | 17.3 | 102 |  | 
AGAUACUACGAGAAGGACAUGAGGAUCACCCAUGUAACCAGUAUCUGGAAUGUAGGAUAUCGUAGUAUCAGGAUCGUGAGAUCA | 9.91 | 32.9 |  | 
AGAUAGUCAGGAUAUACGUGGAUGGAACACUUAUUUCCACUACAUGAGGAUCACCCAUGUAGAAGGGACUAUCA | 17.8 | 17.8 |  | 
AGAUAUAACUCAGGAUAUCAGCAUGGGUAGAUUACAUGAGGAUCACCCAUGUGCAUGUCCCGGCAUGAGAAGGGAGUAACGCAA |  |  | 81.8 | 27.4
AGAUAUAUACAUGAGGAUCACCCAUGUUAAUAGGUGUUUGUCAGAAGGCAUUAUGAGAGAAUUAAUGAGGAUAUGAAGUAUCAU |  |  | 37.3 | 23
AGAUCCUGAGUCAGGAUAUAGAGACGGUAGUCGGGCUAGAAGGGACAUGAGGAUCACCCAUGUGGGUUCUUGCC | 10.7 | 13.1 |  | 
AGAUGACAAAGUCAUCUCUGGCAGACAUGAGGAUCACCCAUGUAGGAUAUACUACUCAAAGAGUAGUAGAAGGACAUGUGUCUU | 35.9 | 99.4 |  | 
AGAUGACAAUGUCAUCUUCAACGGACAUGAGGAUCACCCAUGUAGGAUAUGCUACUCAAAGAGUAGCAGAAGGACAUGUGUCUU | 23.1 | 85.2 |  | 
AGAUGGCGAGGAUAUACAUGAGGAUCACCCAUGUGAAGAUAAAUAGUGAGGAAGAAAAGUAGAAGGCGCUGUCA | 77.5 | 447 |  | 
AGAUUUGUACAUGAGGAUCACCCAUGUUAAUAGGUGGUUGUCAGAAGGCAUUAAUAGAGUUUUAAUGAGGAUAUGAAUUUACAA |  |  | 1030 | 803
AGAUUUGUACAUGAGGAUCACCCAUGUUAAUAGGUGGUUGUCAGAAGGCAUUAUUAGAGUUUUAAUGAGGAUAUGAAUUUACAA |  |  |  | 541
AGCACGAAAGUGCAACGAUGUACGAGAAGGACAUGAGGAUCACCCAUGUUGCUGUAACUGCUUAUGUAGGAUAUCGUACAUCGA |  | 7.01 |  | 
